In the array DNA melting data of Ke et al. (doi:10.1101/2024.01.08.574731):

Experiments:
[1] = folding enthalpy; higher = less favourable; fluorescence melt of hairpins on a sequencing array, two-state fit; details: sodium 0.088 M
How it was run: (§1)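 Library hairpins on a sequenced MiSeq flow cell carried annealed Cy3 and quencher oligos, and their Cy3 fluorescence was imaged in 50 mM Na-HEPES pH 8.0 with 25 mM NaCl, in 2.5 °C steps up to 60 °C. Signals were normalised to Cy3 before quenching and to control constructs. Melting temperature and folding enthalpy were obtained from bootstrapped two-state fits, combined by inverse-variance weighting across four replicates, and the fitted temperatures were then raised by 9.35 °C to match UV melts.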

[2] = melting temperature; fluorescence melt of hairpins on a sequencing array, two-state fit, raised by 9.35 °C to match UV melts; details: sodium 0.088 M
How it was run: as §1

Sequence	folding enthalpy [1] [kcal/mol]	Tm [2] [°C]
GACACCGCGAAAGCGGTC (((..(((....))))))	-6.65	35.4
GATCGAGCGTCGATC ((((((...))))))	-31.7	51
CGCGGACCGTCCGCG ((((((...))))))	-29	68.9
GATCTGCAGGCAGATC ((((((....))))))	-32.7	60.2
GATCACGCATGTGATC ((((((....))))))	-43.1	67.3
GCCTATCGAAAGATCGGC (((.(((....))).)))	-41.7	49
GGGCCCGAAAGGGCGCCC ((((((....)))..)))	-9.86	58.2
GCCTTCCGAAAGGATGGC (((.(((....))).)))	-42.1	62
GCTGGGCGAAAGCCTTGC ((..(((....)))..))	-17.1	53.2
GTGATCGAAAGATCCAC ((((((....))).)))	-13.3	43.9
GCCTAGCGAAAGCTACGC ((.((((....)))).))	-19	41.8
GCGTAGCGAAAGCAAAGC ((.(.((....)).).))	-14.2	54.5
GTCCAAGGAAACTTGGAC (((((((....)))))))	-41.8	61.6
GCTGTCGAAAGACGTAGC ((((((....)))..)))	-22.7	48.1
GCCTCCGGAAACAGAGGC (((((.(....).)))))	-36.5	48.7
GATCCGGGTGCGGATC ((((((....))))))	-41	63.2
GCGGCGCTCCGC ((((....))))	-14.3	63.4
GTGTAGGGAAACCTGCAC (((.(((....))).)))	-29.7	50.3
GAAATTGAAAAATTTC ((((((....))))))	-23.6	40.3
GGCATTGGAAACGATGTC (.(((.(....).))).)	-25.7	35.1
GTATTCGGAAACGAACAC ((.((((....)))).))	-25.9	34.3
GAGACGGGAAACCGTTTC ((.((((....)))).))	-23.4	45.8
GATCGACGCTCGATC ((((((...))))))	-41.3	49.6

Sequence	folding enthalpy [1] [kcal/mol]	Tm [2] [°C]
GACTCGGGAAACCGAGCC (.(((((....))))).)	-17	47.8
GGAACCGGAAACGATTCC ((((.((....)).))))	-31.3	42.8
GATCCTTCAGAGGATC ((((((....))))))	-48.2	51.6
GGCCTTCGAAAGAATGCC (((.(((....))).)))	-33.1	48.3
GTGTACGGAAACGTGCAC (((.(((....))).)))	-28.3	55.3
GGTTGGTCGAAAGACACC (((..(((....))))))	-17.3	37
GGGTAATCGAAAGATCCC (((..(((....))))))	-25	35.9
GCTGTTGAAAAACAGC ((((((....))))))	-38.6	59.2
GGTACAGGAAACTGTGCC ((.((((....)))).))	-31.8	52.6
GCCCTCGAAAGAGTCGGC ((((((....)))..)))	-24.1	40.9
CTAGTGAAAACTAG (((((....)))))	-15	42.4
GGTGCGGGAAACTGCACC (((((.(....).)))))	-40.6	63.1
GATTACCGAAAGGTGATC (((.(((....))).)))	-37.5	51.8
GACGTCACGAAAGTGGTC (((..(((....))))))	-15	35.6
GACATTGGAAACAACGTC (((.(((....))).)))	-23.2	34
GCGTGGCACGC ((((...))))	-31.8	56.8
GCGATTCGAAAGAACGC (((.(((....))))))	-30.2	52.8
GGAGGCGAAAGCCTATCC ((((((....)))..)))	-9.28	40.8
GGCATCCGAAAGGAAGCC (((.(((....))).)))	-42.9	59.2
GATCACCAGCGTGATC ((((((....))))))	-43.3	53.8
GTCAACGAAAGTTGGAC ((((((....))).)))	-13.2	39.7
GGACAGGGAAACCCGTCC ((((.((....)).))))	-34.1	50.8
GGGACCGAAAGGTGCCCC ((((((....)))..)))	-13.5	57.6

Sequence	folding enthalpy [1] [kcal/mol]	Tm [2] [°C]
GCATTCCGAAAGGAGTGC (((.(((....))).)))	-40	58.4
GATGCACCGAAAGGTATC (((..(((....))))))	-9.42	29
GGTGGAGGAAACTCCGCC ((.((((....)))).))	-46	57.8
GATTCGCGAAAGCGATC (((.(((....))))))	-11.6	44.5
GATACCGAAAGGTCAATC ((((((....)))..)))	-8.3	21.7
GGGATCTCGAAAGAGCCC (((..(((....))))))	-27.9	51.2
GGGCGACGAAAGTCCCCC (((.(((....))).)))	-31.2	55.7
GGCTGGAAACAGCC (((((....)))))	-30.9	67.5
GATCTTAACAAAGATC ((((((....))))))	-33	42.5
GATGGCGAAAGCCGAATC ((((((....)))..)))	-8.36	34.4
GCAACCGAAAGGTATTGC ((((((....)))..)))	-18.3	39.9
GCTAATGGAAACGTTAGC (((((.(....).)))))	-29.7	43.9
GATCCAGTTCTGGATC ((((((....))))))	-39.6	55.5
GAATGCACGAAAGTGTTC (((..(((....))))))	-8.75	23.1
GGAGCTCCGAAAGGATCC (((..(((....))))))	-10.9	30.5
GATCTTAAAAAAGATC ((((((....))))))	-20.3	33.7
GCTACCGGAAACGGTGGC ((.((((....)))).))	-33.8	60
GACTTAGGAAACTGAGTC ((((.((....)).))))	-36.1	41.2
GTTCGCGGAAACGCGGAC ((.((((....)))).))	-26.6	60.7
GTGCGAGGAAACTCGTAC ((.((((....)))).))	-31.6	53.4
GTAGTCGGAAACGACCAC ((.((((....)))).))	-14.5	37.4
GGGCGTCGAAAGACCCCC (((.(((....))).)))	-16.6	59
GGGATCCCGAAAGGGCCC (((..(((....))))))	-16.4	45

Sequence	folding enthalpy [1] [kcal/mol]	Tm [2] [°C]
GTGGGGGGAAACCTCCAC ((((.((....)).))))	-44.1	54.5
GTAGACCGAAAGGTATAC (((.(((....))).)))	-36	51.7
GGACGCGAAAGCGGTCC ((((((....))).)))	-21.2	68.8
GATCGTTCGGACGATC ((((((....))))))	-37.8	56.9
GGCCATGGAAACATGACC ((.((((....)))).))	-29.2	47.6
GCCAAGGGAAACCCTAGC ((.(.((....)).).))	-17.6	28.8
GAAAGCGAAAGCTCATTC ((((((....)))..)))	-8.68	23.9
GCGAATGTTCGC ((((....))))	-25.7	50.3
GATCTGTTAGCAGATC ((((((....))))))	-42.9	52.3
GTGAAAGGAAACCTTCAC (((((.(....).)))))	-27	36.5
GCTGCGGGAAACCACAGC ((((.((....)).))))	-37.5	52.7
GCTTGGCGAAAGCCCGGC ((..(((....)))..))	-14.4	45.4
CGCACGGAAACGTAGCG ((((((....))).)))	-30.4	53.8
GAGCATGGAAACATGCTC (((((((....)))))))	-37.1	67.5
GCATACGAAAGTACATGC ((((((....)))..)))	-26.9	38.9
GACGGCGAAAGCCTCGTC ((((((....)))..)))	-13.1	56.4
GGATGGGGAAACCTGTCC (((..((....))..)))	-29.3	41
CGCGCGGAAACGCGAGCG ((((((....)))..)))	-12.1	60.7
GATCACGCTGTGATC ((((((...))))))	-39.5	59.2
GCGTCGACGAAAGTCCGC (((..(((....))))))	-22.2	49.7
GAACACGAAAGTGGTTC ((((((....))).)))	-18.6	47.1
GCGCCTGGAAACAGACGC (((.(((....))).)))	-29.4	55.8
GTGGCGGGAAACTGCCAC (((((.(....).)))))	-54.1	60.7
